Data on 8 molecules can be found in ChEMBL document CHEMBL3045170, “Synthesis and biological activity of organotin 4-methyl-1,2,3-thiadiazole-5-carboxylates and benzo[1,2,3]thiadiazole-7-carboxylates” (J Agric Food Chem, 2010).

Common to all, as to assay type: functional
Holding throughout (settings): for inhibition of growth at 50 µg/mL: 48 h, read-out: GI

One experiment deals with Alternaria solani. The experiment in a line: Fungicidal activity against Alternaria solani assessed as growth inhibition at 50 ug/ml after 2 days. Summed up:
(§1)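 Poisoned-plate mycelial growth assay. The test sample was mixed into molten potato dextrose agar in a Petri dish before it set. Fungus was inoculated and incubated at 24-26 °C. Colony spread diameter was measured after 2 days, and percent growth inhibition was calculated relative to the corresponding control plate.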

Experiment [1] concerns Botryosphaeria berengeriana. The experiment in a line: Fungicidal activity against Botryosphaeria berengeriana assessed as growth inhibition at 50 ug/ml after 2 days. Summed up:
as §1

The test system of the next experiment is Fusarium graminearum. As to the kind of experiment: Fungicidal activity against Fusarium graminearum assessed as growth inhibition at 50 ug/ml after 2 days. In outline:
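Mycelial growth test on potato dextrose agar (9 mL) in Petri dishes, with the plate mixed thoroughly before setting. Gibberella zeae inoculated and cultured at 24-26 °C. Colony spread diameter measured after 2 days, and growth inhibition calculated relative to the corresponding control.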

The next experiment has as its system Botrytis cinerea. As to the kind of experiment: Fungicidal activity against Botryotinia fuckeliana assessed as growth inhibition at 50 ug/ml after 2 days. In outline:
as §1

The subject of another experiment is Mycosphaerella arachidis. The experiment in a line: Fungicidal activity against Mycosphaerella arachidis assessed as growth inhibition at 50 ug/ml after 2 days. In outline:
as §1

As to `CCCC1COC(Cn2cncn2)(c2ccc(Cl)cc2Cl)O1` (stereo not given) [PROPICONAZOLE], the inhibition of growth at 50 µg/mL was 89.2% with Alternaria solani; 100% in experiment [1]; 100% with Fusarium graminearum; 100% with Botrytis cinerea; 100% with Mycosphaerella arachidis.

As to `O=C(O)c1cccc2nnsc12` [1,2,3-benzothia-diazole-7-carboxylic acid], the inhibition of growth at 50 µg/mL came to 42.4% with Alternaria solani; 40.5% in experiment [1]; 60.7% in the experiment on Fusarium graminearum; 72.1% with Botrytis cinerea; 30.8% in the experiment with Mycosphaerella arachidis.

In the case of “tricyclohexylstannyl benzo[d][1,2,3]thiadiazole-7-carboxylate”, the growth inhibition (GI) is 50% in the experiment on Alternaria solani; 92.5% in experiment [1]; 50% in the experiment with Fusarium graminearum; 94.1% with Botrytis cinerea; 76.7% in the experiment on Mycosphaerella arachidis.

For “diethylstannanediyl dibenzo[d][1,2,3]thiadiazole-7-carboxylate”, the growth inhibition (GI) in the experiment with Alternaria solani stood at 32.3%; in experiment [1], 36.7%; with Fusarium graminearum it was 50%; with Botrytis cinerea, 43.2%; in the experiment with Mycosphaerella arachidis, 20.5%.

Turning to “triphenylstannyl benzo[d][1,2,3]thiadiazole-7-carboxylate”, the growth inhibition (GI) in the experiment with Alternaria solani is 92.5%; in experiment [1], 97.2%; with Fusarium graminearum it was 54.8%; in the experiment with Botrytis cinerea it was 91.9%; in the experiment with Mycosphaerella arachidis, 71.8%.

With “dibutylstannanediyl dibenzo[d][1,2,3]thiadiazole-7-carboxylate”, the growth inhibition (GI) in the experiment with Alternaria solani came out at 19.8%; in experiment [1] it was 27.3%; with Fusarium graminearum, 58.3%; in the experiment with Botrytis cinerea, 29.7%; with Mycosphaerella arachidis it was 23.1%.

Take “tributylstannyl benzo[d][1,2,3]thiadiazole-7-carboxylate”: the growth inhibition (GI) with Alternaria solani is 92.5%; in experiment [1] it was 97.2%; with Fusarium graminearum it was 92.9%; in the experiment on Botrytis cinerea, 98.2%; with Mycosphaerella arachidis it was 97.4%.

Consider “triethylstannyl benzo[d][1,2,3]thiadiazole-7-carboxylate”, for which the growth inhibition (GI) (in the experiment on Alternaria solani; in experiment [1]; in the experiment on Fusarium graminearum; in the experiment with Botrytis cinerea; in the experiment on Mycosphaerella arachidis) was 100% each time.
